# From PubChem
# CHO parental Ca: counter-screen for OX1R antagonists: effect in parental CHO cells. inhibition, % at 5.6 µM. parental CHO-K1, ATP-induced calcium, Fluo-8 fluorescence. 330,000 compounds, 0.63% hits;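 active = inhibition above that plate's mean sample inhibition plus 3 SD, cut at about 26% in these data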;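 note: 0% = ATP-challenged DMSO wells and 100% = DMSO wells without ATP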
#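 Assay system: untransfected parental CHO cell line. Also added: ATP agonist challenge. Dosing: one dose, 5.6 µM nominal. Measured by: Fluo-8 fluorescence. Read-out: % inhibition. Benchmarks: ATP wells versus no-ATP DMSO wells. Repeats: no replicates.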
# OXTR potentiator: human OXTR potentiation. CHO-OTR cells, Fluo-8 calcium fluorescence, potentiator mode; 0% = oxytocin EC15, 100% = EC100. activation, % at 3 µM. P30559. 320,000 compounds, 0.061% hits;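 active = activation above that plate's cutoff, the mean activation of tested compounds plus 3 SD, cut at about 6.6% in these data, passing the limit was not always enough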;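 note: 100% uses oxytocin at 75 nM as the full agonist control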
# Target sequence (P30559 whole entry, looked up): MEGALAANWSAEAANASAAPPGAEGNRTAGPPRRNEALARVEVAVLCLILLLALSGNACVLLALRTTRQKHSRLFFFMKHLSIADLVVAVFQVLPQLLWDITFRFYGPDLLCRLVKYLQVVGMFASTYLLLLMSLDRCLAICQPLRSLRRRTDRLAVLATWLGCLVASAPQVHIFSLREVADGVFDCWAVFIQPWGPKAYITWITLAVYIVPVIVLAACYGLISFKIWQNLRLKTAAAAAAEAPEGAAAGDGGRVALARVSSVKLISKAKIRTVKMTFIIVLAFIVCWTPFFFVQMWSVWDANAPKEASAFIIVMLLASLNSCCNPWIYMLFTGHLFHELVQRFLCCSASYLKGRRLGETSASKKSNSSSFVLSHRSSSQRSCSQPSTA
#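 Material: human OTR in CHO cells. Compound: 3.0 µM, one dose. Timing: compound 6 min at room temperature before oxytocin, 100 s read. Evaluation: % activation of max/min ratio relative to oxytocin controls. Replication: single well per compound, singlicate. Signal: Fluo-8 calcium dye fluorescence.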
# OX1R antag-1: antagonists of human orexin 1 receptor; AID 434989; inhibition, % at 5 µM; 330,000 compounds, 0.43% hits; CHO/OX1R cells, Fluo-8 calcium fluorescence, orexin A; O43613;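 active = inhibition above its plate's threshold, mean inhibition of all tested compounds on the plate plus 3 SD, cut at about 37% in these data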;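 note: 0% = orexin A challenge wells and 100% = SB-334867-A antagonist wells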
# OX1R antag-2: OX1R (human) antagonism; 330,000 compounds, 1.8% hits; OX1R-expressing cells, FRET antagonist read-out; AID 485270; inhibition, % at 6.6 µM; O43613; in the data active = inhibition mostly above about 38%, no sharp cut-off; inactive = mostly below about 40%;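 note: 0% = agonist challenge alone and 100% = reference antagonist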
# V1aR counter: V1a receptor agonism, counter-screen for OXTR agonists | 320,000 compounds, 0.25% hits | CHO-V1R cells, Fluo-8 calcium fluorescence, agonist mode; 0% DMSO, 100% 3 nM vasopressin | AID 2797 | activation, % at 3 µM;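 active = activation above the mean activation of all tested compounds plus 3 SD, per screening run, cut at about 20% in these data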;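 note: signal is peak over basal fluorescence ratio across a 100 second FLIPR read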
# OXTR agonist: agonists of human oxytocin receptor. activation, % at 3 µM. P30559. 320,000 compounds, 0.32% hits. CHO-OTR cells, Fluo-8 calcium fluorescence; normalized: DMSO 0%, oxytocin 100%;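 active = activation above the mean of all tested compounds plus 3 SD, cutoff set per screening run, cut at about 20% in these data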;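 note: peak over basal fluorescence ratio from a 100 s FLIPR kinetic read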
# OXTR pot confirm: human OXTR potentiation, confirmation; activation, % at 3 µM; 180 tested, under 10 active; AID 434985; shares compounds with OXTR potentiator; CHO-OTR cells, Fluo-8 calcium fluorescence; scaled from low-dose to maximal oxytocin;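 active = mean percent activation over triplicates above a cutoff set from solvent-only control plates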;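 note: compounds tested in the presence of an EC15 dose of oxytocin; 0% = EC15 oxytocin with DMSO and 100% = EC100 oxytocin with DMSO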
# V1aR agonist cf: human V1a receptor agonism, confirmation; activation, % at 3 µM; CHO-V1R cells, Fluo-8 calcium fluorescence, agonist; shares compounds with V1aR counter; 180 compounds, 20% hits;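 active = average activation exceeds primary screen hit cutoff, cut at about 21% in these data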;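 note: peak over basal fluorescence ratio during a 100 s FLIPR read; 0% = DMSO only wells and 100% = 3 nM vasopressin wells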
# OXTR ag counter: counter-screen for V1a receptor agonists: oxytocin receptor agonists; shares compounds with V1aR counter; CHO-OTR cells, Fluo-8 calcium fluorescence, agonist; activation, % at 3 µM; 180 compounds, 10% hits;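 active = mean activation over three repeats above the cutoff from the earlier oxytocin receptor agonist screen, cut at about 20% in these data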;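 note: peak over minimum fluorescence ratio within a 100 second FLIPR read; 0% = DMSO only wells and 100% = oxytocin high control wells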
# An asterisk follows results filed as active; x = no result shown. Hits are enriched below; roughly 2.7% of the tested compounds scored in any of these assays.
SMILES,CHO parental Ca,OXTR potentiator,OX1R antag-1,OX1R antag-2,V1aR counter,OXTR agonist,V1aR agonist cf,OXTR ag counter,others
CC(=O)Cc1nsc(NC(=O)c2oc(-c3ccccc3Cl)cc2C)n1,-16.4,2.9,-11.5,17.6,-1.8,-1.8,x,x,
COC1CCCCC1Nc1cccc(SC)c1 (configuration not stated),-16.9,11.8*,-12.4,8.9,-1.1,-1.3,x,x,OXTR pot confirm=-2.9
NC(=O)C1Cc2ccccc2CN1C(=O)c1nn(Cc2ccccc2)c(=O)c2ccccc12 (configuration not stated),-28.7,-0.6,4.5,15.9,4.5,0.3,x,x,
O=C(c1cc(-c2ccccc2Cl)on1)N1CCN(C(=O)c2ccco2)CC1,-8.2,0.4,-22.2,12.3,-0.4,-0.5,x,x,
CCOc1ccccc1CNC(=O)C1Cc2cc(S(=O)(=O)N3CCCCC3)ccc2N1C(C)=O (configuration not stated),-12.1,2.8,-12.2,13.9,-0.6,-1.9,x,x,
Cc1ccc(S(=O)(=O)Nc2cccc(C(=O)NCc3ccc(S(N)(=O)=O)cc3)c2)cc1,-1.0,2.1,-9.1,6.2,-0.8,-1.2,x,x,
Cc1cc(NC(=O)Nc2ccc(Cl)cc2)no1,2.0,-8.1,8.3,37.0,2.5,3.4,x,x,
CNC(=O)COc1ccc2oc3c(c2c1)CCCC3,-13.7,3.0,-8.7,37.6,2.5,-0.9,x,x,
Cc1ccc(C(C)NC(=S)NCc2ccc(F)cc2)c(C)c1 (configuration not stated),-11.3,-15.5,-11.4,17.8,23.4*,3.4,4.4,1.6,
Cc1ccccc1-c1nnc(SCC(=O)Nc2c(C)n(C)n(-c3ccccc3)c2=O)o1,-8.7,11.3*,-11.2,3.5,-0.3,0.6,x,x,OXTR pot confirm=-0.1
CN(C(=O)COC(=O)CNC(=O)c1ccccc1F)C1CCCCC1,-25.9,2.7,-0.6,4.9,0.4,0.4,x,x,
CCCC(=O)Nc1ccc(C(=O)NNC(=O)c2cccc([N+](=O)[O-])c2)cc1,0.6,-3.9,-11.2,31.4,1.6,0.8,x,x,
O=C(CCCN=C1NS(=O)(=O)c2ccccc21)OCC(=O)c1ccc(Br)cc1,-4.0,-14.0,-7.0,-3.3,25.8*,14.5,10.4,7.9,
CCCN1CCN(CC(=O)Nc2nnc(CC)s2)CC1,4.1,-2.9,-1.0,8.1,0.7,0.0,x,x,
Cc1[nH]c2ccccc2c1/C=C/c1nc2ccccc2c(=O)n1CCO,3.2,-12.1,-9.9,35.4,3.0,1.6,x,x,
O=C(COC(=O)c1ccccc1O)Nc1ccc2ccccc2c1,17.6,-0.8,1.1,15.3,1.1,1.7,x,x,
COC(=O)c1cccc(NC(=O)NC(=O)c2ccccc2Cl)c1,-19.1,-9.9,-46.3,6.3,-1.1,-1.2,x,x,
C=C(C)Cn1c(=O)c2c(nc3n2CC(C)CN3Cc2ccccc2)n(C)c1=O (configuration not stated),-25.2,-2.9,-36.2,13.8,1.8,0.0,x,x,
Cc1onc(-c2ccccc2)c1C(=O)NCc1ccc2c(c1)OCO2,-13.4,4.2,-22.3,5.8,-0.3,-0.8,x,x,
Cc1ccc(-c2ccc(=O)n(Cc3ccc(F)cc3)n2)cc1,2.7,-15.6,-13.5,1.4,21.7*,4.6,2.2,-0.7,
Cc1ccc(NC(=O)c2ccc(OC(=S)N3CCOCC3)cc2)cc1,-14.8,-12.8,-17.1,19.1,26.2*,3.5,0.0,0.2,
Cc1cccc(NC(=S)NNC(=O)c2ccco2)c1,-7.4,-2.9,-19.3,10.9,22.8*,0.6,0.3,0.4,
COc1ccc(-n2nc(C(N)=O)c(O)cc2=O)cc1,2.9,-7.9,-20.4,10.5,0.6,-0.3,x,x,
CCOC(=O)c1nc(C)n(-c2ccc(Cl)cc2)n1,-6.9,9.9*,-17.2,3.9,-0.2,-0.7,x,x,OXTR pot confirm=-1.2
O=C(O)CN(c1ccccc1F)S(=O)(=O)c1ccccc1,-14.6,10.7*,-16.9,6.3,0.1,1.0,x,x,OXTR pot confirm=-5.0
SMILES,CHO parental Ca,OXTR potentiator,OX1R antag-1,OX1R antag-2,V1aR counter,OXTR agonist,V1aR agonist cf,OXTR ag counter,others
Cc1nn(-c2ccc(F)cc2)c(Cl)c1C(=O)NCC1CCCO1 (configuration not stated),-4.0,-3.4,0.2,-3.3,0.8,-0.5,x,x,
COc1ccc(C(CNC(=O)C(=O)Nc2ccc3c(c2)OCCO3)N2CCN(C)CC2)cc1 (configuration not stated),-26.9,1.1,-7.7,10.2,0.9,2.2,x,x,
Cc1ccc(CSCC(=O)Nc2ccc(N3CCOCC3)cc2N2CCOCC2)cc1,-10.2,-6.7,-12.1,24.9,0.5,0.9,x,x,
CCOC(=O)c1c(NC(=O)CSc2nc3ccc(C)cc3[nH]2)sc2c1CC(C)(C)NC2(C)C,-26.2,-13.7,-39.4,9.7,21.6*,15.4,1.6,8.8,
CN(CC(=O)Nc1cccc(F)c1)C(=O)c1ccccc1OCCOc1ccccc1,-22.3,-14.2,-30.0,28.1,0.5,-1.3,x,x,
CSc1nnc(N2C(=O)C(O)=C(C(=O)c3ccco3)C2c2cccc(Cl)c2)s1 (configuration not stated),33.1*,-5.9,49.2*,3.0,45.1*,10.3,19.6,15.8,
Cc1ccc2c(c1)-n1c(nc3cc(Cl)ccc3c1=O)C(CC(C)C)NC2=O (configuration not stated),-16.4,13.3*,-16.0,5.1,0.9,-1.3,x,x,OXTR pot confirm=-0.5
O=C(Nc1ccncc1Cl)c1ccncc1,-2.3,-1.6,-2.3,8.5,1.5,1.0,x,x,
Cc1nc2ccccc2n1CCOc1ccccc1,-4.0,-10.9,-0.1,24.6,7.9,4.9,x,x,
COc1ccccc1N(Cc1ccccc1)S(=O)(=O)c1cccc(C(=O)N2CCCCC2)c1,-15.8,-5.5,6.3,14.9,1.0,-1.3,x,x,
Cc1cccc(OCC(=O)N(Cc2ccco2)C2CCS(=O)(=O)C2)c1C (configuration not stated),-15.2,0.0,-35.7,14.6,0.7,-1.1,x,x,
COc1ccc([N+](=O)[O-])cc1-n1cccc1,3.5,12.9*,-12.8,24.6,-0.4,0.1,x,x,OXTR pot confirm=-7.2
CCCn1c(SCC(=O)Nc2cccc(F)c2)nc(O)cc1=O,39.9*,-11.6,79.1*,-6.5,25.5*,7.7,-0.1,-0.2,
CC(=O)Nc1ccc(N2CCN(c3ccc(C(F)(F)F)cn3)CC2)nc1,-3.1,-12.8,-7.7,22.7,25.0*,6.0,2.3,1.6,
Cc1cc(C)nc(-n2nc(C)c(Sc3ccc(F)cc3)c2N)n1,-13.6,10.9*,-42.6,-17.7,-0.5,-1.8,x,x,OXTR pot confirm=-7.2
